Common to all, as to format: functional, cell-based
In assay [1] the test system is HL-60. The assay can be described thus: Phototoxicity against human HL60 cells irradiated with 4.1 J/cm^2 broad spectrum light treated 2 hrs before irradiation measured after 24 hrs by MTT assay. Conditions: HL-60, light or radiation study. In outline: (§1)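 HL60 at 15000 cells/well; HSC-2 and HK1 at 3000 cells/well, adhered overnight; phenol-red-free medium with 10% FBS. Compound tested at 0.001–100.0 μM from DMSO stock; controls 0.01% DMSO. After 2 h, irradiated with broad-spectrum light at 6.8 mW/cm2, or dark. After 24 h, MTT 4 h at 37 °C, formazan in DMSO, A570. Three determinations, mean ± SD.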
For orientation: Tetrazolium dyes change colour on reduction, which living cells bring about.

The nature of assay [2]: Phototoxicity against human HK1 cells irradiated with 4.1 J/cm^2 broad spectrum light treated 2 hrs before irradiation measured after 24 hrs by MTT assay. Conditions: HK-1, light or radiation study. In outline:
as §1

Assay [3] relates to HSC-2. The experiment in a line: Phototoxicity against human HSC2 cells irradiated with 4.1 J/cm^2 broad spectrum light treated 2 hrs before irradiation measured after 24 hrs by MTT assay. The conditions noted are these: HSC-2, light or radiation study. Summed up: as §1
The subject of assay [4] is HSC-2. The experiment in a line: Cytotoxicity against human HSC2 cells after 24 hrs by MTT assay. Conditions: HSC-2, 24 h. In outline:
as §1

Assay [5] in a line: Cytotoxicity against human HK1 cells after 24 hrs by MTT assay. The conditions noted are these: HK-1, 24 h. Summed up:
as §1

The test system of assay [6] is HL-60. The assay can be described thus: Cytotoxicity against human HL60 cells after 24 hrs by MTT assay. Conditions: HL-60, 24 h. Summed up:
as §1

Usually IC50 stands for the concentration needed to halve the response being measured. The low end stands for greater potency, the high end for weaker potency. As to `CC1=C(/C=C/C(=O)O)C(C)=[N+]2C1=Cc1c(C)cc(C)n1[B-]2(F)F`, the IC50 (in the assay with HL-60 [1]; in assay [2]; in the assay with HSC-2 [3]; in the assay on HSC-2 [4]; in assay [5]; with HL-60 [6]) was more than 100 µM throughout.

Turning to `CC1=C(C=O)C(C)=[N+]2C1=Cc1c(C)cc(C)n1[B-]2(F)F`, the IC50 (in the assay on HL-60 [1]; in assay [2]; in the assay with HSC-2 [3]; with HSC-2 [4]; in assay [5]; in the assay on HL-60 [6]) was more than 100 µM each time.

With `CC1=C(I)C(C)=[N+]2C1=C(c1ccc(I)cc1)c1c(C)c(I)c(C)n1[B-]2(F)F`, the IC50 with HL-60 [1] turned out to be 0.42 µM; in assay [2], 0.69 µM; in the assay with HSC-2 [3], 0.5 µM; with HSC-2 [4] it was 10 µM; in assay [5] it was 95.5 µM; with HL-60 [6], 10 µM.

For `CC1=C(I)C(C)=[N+]2C1=Cc1c(C)c(I)c(C)n1[B-]2(F)F`, the 50% inhibitory concentration (IC50) with HL-60 [1] was 0.062 µM; in assay [2] it was 0.57 µM; in the assay with HSC-2 [3], 0.64 µM; with HSC-2 [4], more than 100 µM; in assay [5], more than 100 µM; in the assay on HL-60 [6], more than 100 µM.

With `CC1=CC(C)=[N+]2C1=C(c1ccc(I)cc1)c1c(C)cc(C)n1[B-]2(F)F`, the IC50 was 2.7 µM with HL-60 [1]; 5.7 µM in assay [2]; 5.1 µM in the assay with HSC-2 [3]; more than 100 µM with HSC-2 [4]; more than 100 µM in assay [5]; more than 100 µM with HL-60 [6].

As for `CCCCOC(=O)/C=C/C1=C(C)C2=Cc3c(C)cc(C)n3[B-](F)(F)[N+]2=C1C`, the IC50 in the assay on HL-60 [1] is 0.49 µM; in assay [2], 1.1 µM; in the assay on HSC-2 [3], 0.6 µM; in the assay on HSC-2 [4], more than 100 µM; in assay [5], 99.6 µM; in the assay with HL-60 [6], more than 100 µM.

With `COC(=O)C1=CCCCC1C1=C(C)C2=Cc3c(C)cc(C)n3[B-](F)(F)[N+]2=C1C` (configuration not stated), the IC50 with HL-60 [1] was 4.9 µM; in assay [2] it was 5 µM; with HSC-2 [3], 4.1 µM; with HSC-2 [4], more than 100 µM; in assay [5] it was more than 100 µM; in the assay on HL-60 [6] it was more than 100 µM.

As to `CC1=C(/C=C/S(=O)(=O)O)C(C)=[N+]2C1=Cc1c(C)cc(C)n1[B-]2(F)F`, the IC50 (in the assay with HL-60 [1]; in assay [2]; in the assay with HSC-2 [3]; in the assay on HSC-2 [4]; in assay [5]; with HL-60 [6]) was more than 100 µM throughout.

As for `COC(=O)C1=CCCC1C1=C(C)C2=Cc3c(C)c(C4CCC=C4C(=O)OC)c(C)n3[B-](F)(F)[N+]2=C1C` (configuration not stated), the 50% inhibitory concentration (IC50) is 3.8 µM in the assay with HL-60 [1], 4.8 µM in assay [2], more than 100 µM in assay [5] and more than 100 µM with HL-60 [6].

As to `CC1=CC(C)=[N+]2C1=Cc1c(C)cc(C)n1[B-]2(F)F`, the IC50 is 4.4 µM in the assay with HL-60 [1]; 6.2 µM in assay [2]; 8.7 µM in the assay with HSC-2 [3]; more than 100 µM in the assay with HSC-2 [4]; 76.8 µM in assay [5]; more than 100 µM with HL-60 [6].

On to `CCCCOC(=O)/C=C/C1=C(C)C2=Cc3c(C)c(/C=C/C(=O)OCCCC)c(C)n3[B-](F)(F)[N+]2=C1C`, for which the IC50 was 57.7 µM with HL-60 [1]; more than 100 µM in assay [2]; 37.7 µM in the assay on HSC-2 [3]; more than 100 µM with HSC-2 [4]; more than 100 µM in assay [5]; more than 100 µM in the assay on HL-60 [6].

`COC(=O)/C=C/C1=C(C)C2=Cc3c(C)c(/C=C/C(=O)OC)c(C)n3[B-](F)(F)[N+]2=C1C`: the IC50 is 5.2 µM in the assay with HL-60 [1]; 8.5 µM in assay [2]; 11.1 µM in the assay on HSC-2 [3]; more than 100 µM with HSC-2 [4]; more than 100 µM in assay [5]; more than 100 µM with HL-60 [6].

Consider `CC1=C(S(=O)(=O)O)C(C)=[N+]2C1=C(c1ccc(I)cc1)c1c(C)c(S(=O)(=O)O)c(C)n1[B-]2(F)F`, for which the IC50 with HL-60 [1] was 54.3 µM; in assay [2] it was 59 µM; in the assay with HSC-2 [3] it was 59.4 µM; with HSC-2 [4] it was more than 100 µM; in assay [5], more than 100 µM; with HL-60 [6], more than 100 µM.

As to `COC(=O)/C=C/C1=C(C)C2=Cc3c(C)cc(C)n3[B-](F)(F)[N+]2=C1C`, the IC50 with HL-60 [1] is 4.8 µM; in assay [2] it was 5.3 µM; in the assay with HSC-2 [3], 5.4 µM; with HSC-2 [4], more than 100 µM; in assay [5], more than 100 µM; in the assay with HL-60 [6], more than 100 µM.

The values above are taken from ChEMBL document CHEMBL1156295, “In vitro and in vivo photocytotoxicity of boron dipyrromethene derivatives for photodynamic therapy” (J Med Chem, 2010).
